ChEMBL document CHEMBL1275468, “Plasmid-mediated qnrB2 and carbapenemase gene bla(KPC-2) carried on the same plasmid in carbapenem-resistant ciprofloxacin-susceptible Enterobacter cloacae isolates” (2008)

How the values were obtained:
Format in all cases: functional
Enterobacter cloacae [1] = assay: Antimicrobial activity against Enterobacter cloacae isolate 656 containing PFGE genetic clone A expressing beta-lactamase KPC-2 and SHV-12 gene by Etest in presence of beta-lactamase inhibitor Tazobactam
In short: (§1)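 Clinical carbapenem-resistant, blaKPC-2-carrying E. cloacae isolates; MIC read by Etest. Clonal relatedness typed by PFGE after SpeI (20 U) digestion of genomic DNA on a CHEF-DR III system. qnr genes, and aac(6′)-Ib-cr by PCR with BtsCI digestion, detected from cell-lysate templates.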

Enterobacter cloacae [2] = assay: Antimicrobial activity against Enterobacter cloacae isolate 649 containing PFGE genetic clone B expressing qnrB2 and beta-lactamase KPC-2 and SHV-12 gene by Etest in presence of beta-lactamase inhibitor Tazobactam; in short: as §1
Enterobacter cloacae [3] = assay: Antimicrobial activity against Enterobacter cloacae isolate 658 containing PFGE genetic clone B expressing qnrB2 and beta-lactamase KPC-2 and SHV-12 gene by Etest in presence of beta-lactamase inhibitor Tazobactam; in short: as §1
Enterobacter cloacae [4] = assay: Antimicrobial activity against Enterobacter cloacae isolate 781 containing PFGE genetic clone B expressing qnrB2 and beta-lactamase KPC-2 and SHV-12 gene by Etest in presence of beta-lactamase inhibitor Tazobactam; in short: as §1
Enterobacter cloacae [5] = assay: Antimicrobial activity against Enterobacter cloacae isolate 837 containing PFGE genetic clone B expressing qnrB2 and beta-lactamase KPC-2 and SHV-12 gene by Etest in presence of beta-lactamase inhibitor Tazobactam; in short: as §1
Enterobacter cloacae [6] = assay: Antimicrobial activity against Enterobacter cloacae isolate 4469 containing PFGE genetic clone C expressing qnrB2 and beta-lactamase KPC-2 and SHV-12 gene by Etest in presence of beta-lactamase inhibitor Tazobactam
Escherichia coli [7] = assay: Antimicrobial activity against Escherichia coli T-622 harboring expressing qnrB2 and beta-lactamase KPC-2 and SHV-12 gene by Etest in presence of beta-lactamase inhibitor Tazobactam
Escherichia coli [8] = assay: Antimicrobial activity against Escherichia coli T-625 harboring expressing qnrB2 and beta-lactamase KPC-2 and SHV-12 gene by Etest in presence of beta-lactamase inhibitor Tazobactam
Escherichia coli [9] = assay: Antimicrobial activity against Escherichia coli T-781 harboring expressing qnrB2 and beta-lactamase KPC-2 and SHV-12 gene by Etest in presence of beta-lactamase inhibitor Tazobactam
Escherichia coli [10] = assay: Antimicrobial activity against Escherichia coli GeneHogs by Etest in presence of beta-lactamase inhibitor Tazobactam
In short: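 Recipient is E. coli GeneHogs (recA1), electroporated with plasmid DNA from clinical isolates. Transformants were selected on LB agar with 100 μg/ml ampicillin and PCR-screened for blaKPC, blaSHV and qnr genes. MIC read by Etest.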

Enterobacter cloacae [11] = assay: Antimicrobial activity against Enterobacter cloacae isolate 1 containing PFGE genetic clone A expressing qnrB2 and beta-lactamase KPC-2 and SHV-12 gene by Etest
Enterobacter cloacae [12] = assay: Antimicrobial activity against Enterobacter cloacae isolate 18 containing PFGE genetic clone A expressing qnrB2 and beta-lactamase KPC-2 and SHV-12 gene by Etest
Enterobacter cloacae [13] = assay: Antimicrobial activity against Enterobacter cloacae isolate 140 containing PFGE genetic clone A expressing beta-lactamase KPC-2 and SHV-12 gene by Etest
Enterobacter cloacae [14] = assay: Antimicrobial activity against Enterobacter cloacae isolate 151 containing PFGE genetic clone A expressing qnrB2 and beta-lactamase KPC-2 gene by Etest
Enterobacter cloacae [15] = assay: Antimicrobial activity against Enterobacter cloacae isolate 185 containing PFGE genetic clone A expressing qnrB2 aac(6')-Ib-cr and beta-lactamase KPC-2 and SHV-12 gene by Etest
Enterobacter cloacae [16] = assay: Antimicrobial activity against Enterobacter cloacae isolate 293 containing PFGE genetic clone A expressing qnrB2 and beta-lactamase KPC-2 and SHV-12 gene by Etest
Enterobacter cloacae [17] = assay: Antimicrobial activity against Enterobacter cloacae isolate 533 containing PFGE genetic clone A expressing qnrB2 and beta-lactamase KPC-2 and SHV-12 gene by Etest
Enterobacter cloacae [18] = assay: Antimicrobial activity against Enterobacter cloacae isolate 622 containing PFGE genetic clone A expressing qnrB2 and beta-lactamase KPC-2 and SHV-12 gene by Etest
Enterobacter cloacae [19] = assay: Antimicrobial activity against Enterobacter cloacae isolate 625 containing PFGE genetic clone A expressing qnrB2 and beta-lactamase KPC-2 and SHV-12 gene by Etest
Enterobacter cloacae [20] = assay: Antimicrobial activity against Enterobacter cloacae isolate 656 containing PFGE genetic clone A expressing beta-lactamase KPC-2 and SHV-12 gene by Etest
Enterobacter cloacae [21] = assay: Antimicrobial activity against Enterobacter cloacae isolate 649 containing PFGE genetic clone B expressing qnrB2 and beta-lactamase KPC-2 and SHV-12 gene by Etest
Enterobacter cloacae [22] = assay: Antimicrobial activity against Enterobacter cloacae isolate 658 containing PFGE genetic clone B expressing qnrB2 and beta-lactamase KPC-2 and SHV-12 gene by Etest
Enterobacter cloacae [23] = assay: Antimicrobial activity against Enterobacter cloacae isolate 781 containing PFGE genetic clone B expressing qnrB2 and beta-lactamase KPC-2 and SHV-12 gene by Etest
Enterobacter cloacae [24] = assay: Antimicrobial activity against Enterobacter cloacae isolate 837 containing PFGE genetic clone B expressing qnrB2 and beta-lactamase KPC-2 and SHV-12 gene by Etest
Enterobacter cloacae [25] = assay: Antimicrobial activity against Enterobacter cloacae isolate 4469 containing PFGE genetic clone C expressing qnrB2 and beta-lactamase KPC-2 and SHV-12 gene by Etest
Escherichia coli [26] = assay: Antimicrobial activity against Escherichia coli T-622 harboring expressing qnrB2 and beta-lactamase KPC-2 and SHV-12 gene by Etest
In short: (§2)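 MIC read by Etest. Strains are E. coli GeneHogs (recA1) transformants. Plasmid DNA from clinical E. cloacae isolates was introduced by electroporation. Transformants were selected on LB agar with 100 μg/ml ampicillin, then PCR-screened for blaKPC, blaSHV and qnr genes.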

Escherichia coli [27] = assay: Antimicrobial activity against Escherichia coli T-625 harboring expressing qnrB2 and beta-lactamase KPC-2 and SHV-12 gene by Etest; in short: as §2
Escherichia coli [28] = assay: Antimicrobial activity against Escherichia coli T-781 harboring expressing qnrB2 and beta-lactamase KPC-2 and SHV-12 gene by Etest; in short: as §2
Escherichia coli [29] = assay: Antimicrobial activity against Escherichia coli GeneHogs by Etest
In short: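 MIC read by Etest on the plasmid-free electroporation recipient, E. coli GeneHogs (recA1 mutant).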

Enterobacter cloacae [30] = assay: Antimicrobial activity against Enterobacter cloacae isolate 1 containing PFGE genetic clone A expressing qnrB2 and beta-lactamase KPC-2 and SHV-12 gene by Etest in presence of beta-lactamase inhibitor Tazobactam; in short: as §1
Enterobacter cloacae [31] = assay: Antimicrobial activity against Enterobacter cloacae isolate 18 containing PFGE genetic clone A expressing qnrB2 and beta-lactamase KPC-2 and SHV-12 gene by Etest in presence of beta-lactamase inhibitor Tazobactam; in short: as §1
Enterobacter cloacae [32] = assay: Antimicrobial activity against Enterobacter cloacae isolate 140 containing PFGE genetic clone A expressing beta-lactamase KPC-2 and SHV-12 gene by Etest in presence of beta-lactamase inhibitor Tazobactam; in short: as §1
Enterobacter cloacae [33] = assay: Antimicrobial activity against Enterobacter cloacae isolate 151 containing PFGE genetic clone A expressing qnrB2 and beta-lactamase KPC-2 gene by Etest in presence of beta-lactamase inhibitor Tazobactam; in short: as §1
Enterobacter cloacae [34] = assay: Antimicrobial activity against Enterobacter cloacae isolate 185 containing PFGE genetic clone A expressing qnrB2 aac(6')-Ib-cr and beta-lactamase KPC-2 and SHV-12 gene by Etest in presence of beta-lactamase inhibitor Tazobactam; in short: as §1
Enterobacter cloacae [35] = assay: Antimicrobial activity against Enterobacter cloacae isolate 293 containing PFGE genetic clone A expressing qnrB2 and beta-lactamase KPC-2 and SHV-12 gene by Etest in presence of beta-lactamase inhibitor Tazobactam; in short: as §1
Enterobacter cloacae [36] = assay: Antimicrobial activity against Enterobacter cloacae isolate 533 containing PFGE genetic clone A expressing qnrB2 and beta-lactamase KPC-2 and SHV-12 gene by Etest in presence of beta-lactamase inhibitor Tazobactam; in short: as §1
Enterobacter cloacae [37] = assay: Antimicrobial activity against Enterobacter cloacae isolate 622 containing PFGE genetic clone A expressing qnrB2 and beta-lactamase KPC-2 and SHV-12 gene by Etest in presence of beta-lactamase inhibitor Tazobactam; in short: as §1
Enterobacter cloacae [38] = assay: Antimicrobial activity against Enterobacter cloacae isolate 625 containing PFGE genetic clone A expressing qnrB2 and beta-lactamase KPC-2 and SHV-12 gene by Etest in presence of beta-lactamase inhibitor Tazobactam; in short: as §1

Measured: MIC

CCN1CCN(C(=O)N[C@@H](C(=O)N[C@@H]2C(=O)N3[C@@H]2SC(C)(C)[C@@H]3C(=O)O)c2ccccc2)C(=O)C1=O [PIPERACILLIN]
≤ 4 µg/mL: Escherichia coli [10] | Escherichia coli [29]
≥ 128 µg/mL: Enterobacter cloacae [1] | Enterobacter cloacae [2] | Enterobacter cloacae [3] | Enterobacter cloacae [4] | Enterobacter cloacae [5] | Escherichia coli [8] | Enterobacter cloacae [11] | Enterobacter cloacae [12] | Enterobacter cloacae [13] | Enterobacter cloacae [14] | Enterobacter cloacae [15] | Enterobacter cloacae [16] | Enterobacter cloacae [17] | Enterobacter cloacae [18] | Enterobacter cloacae [19] | Enterobacter cloacae [20] | Enterobacter cloacae [21] | Enterobacter cloacae [22] | Enterobacter cloacae [23] | Enterobacter cloacae [24] | Enterobacter cloacae [25] | Escherichia coli [26] | Escherichia coli [27] | Escherichia coli [28] | Enterobacter cloacae [30] | Enterobacter cloacae [31] | Enterobacter cloacae [32] | Enterobacter cloacae [33] | Enterobacter cloacae [34] | Enterobacter cloacae [35] | Enterobacter cloacae [36] | Enterobacter cloacae [37] | Enterobacter cloacae [38]
64 µg/mL: Enterobacter cloacae [6] | Escherichia coli [7] | Escherichia coli [9]
